Sampled rows, rich in hits. Any-hit rate of the full collection: about 3.1%.
GalR3 antag: human GalR3 antagonism. O60755. HEK293 GalR3-CNG cAMP membrane potential fluorescence; galR3 body fused to GalR1 C-terminus. inhibition, % at 3 µM. hit rate 0.44% among 360,000. AID 651719;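 active means inhibition above the screen-wide average plus 3 SD, cut at about 13% in these data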;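 further: forskolin and galanin both at EC90 stimulate the cells; cAMP rise reported by CNG channel membrane potential dye signal; 0% = forskolin plus galanin with DMSO and 100% = forskolin alone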
Target sequence (O60755 1-299 limits assumed): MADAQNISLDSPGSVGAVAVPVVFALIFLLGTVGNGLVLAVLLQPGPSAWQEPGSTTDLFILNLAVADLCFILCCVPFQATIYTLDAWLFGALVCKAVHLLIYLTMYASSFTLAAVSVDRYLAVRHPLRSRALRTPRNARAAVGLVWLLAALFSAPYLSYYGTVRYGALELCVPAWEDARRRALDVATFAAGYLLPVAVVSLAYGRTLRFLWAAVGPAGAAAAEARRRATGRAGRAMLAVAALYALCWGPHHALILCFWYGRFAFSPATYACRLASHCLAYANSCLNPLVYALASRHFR
OX1R antag-1: blocks the human orexin 1 receptor; CHO/OX1R cells, Fluo-8 calcium fluorescence, orexin A; inhibition, % at 5 µM; hit rate 0.43% among 330,000; O43613;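 active means inhibition above its plate's threshold, mean inhibition of all tested compounds on the plate plus 3 SD, cut at about 37% in these data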;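 further: 0% = orexin A challenge wells and 100% = SB-334867-A antagonist wells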
CHO parental Ca: counter-screen: ATP calcium response change in parental CHO cells | parental CHO-K1, ATP-induced calcium, Fluo-8 fluorescence | inhibition, % at 5.6 µM | hit rate 0.63% among 330,000 | AID 463079;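 active means inhibition above that plate's mean sample inhibition plus 3 SD, cut at about 26% in these data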;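 further: 0% = ATP-challenged DMSO wells and 100% = DMSO wells without ATP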
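test system = CHO parental line | reagent = ATP stimulus | measured by = intracellular calcium via Fluo-8 no-wash fluorescent dye | control set = ATP and no-ATP DMSO wells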
OX1R antag-2: OX1R (human) antagonism; hit rate 1.8% among 330,000; O43613; AID 485270; inhibition, % at 6.6 µM; OX1R-expressing cells, FRET antagonist read-out; in the data active means inhibition mostly above about 38%, no sharp cut-off; inactive means mostly below about 40%;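 further: 0% = agonist challenge alone and 100% = reference antagonist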
GPR7 antag: human neuropeptides B/W receptor 1 antagonism. P48145. GPR7-expressing cells, fluorescence antagonist assay. inhibition, % at 4.4 µM. hit rate 1.1% among 290,000; in the data active means inhibition above about 16%, passing the limit was not always enough;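 further: cells stimulated with the agonist NPW; 0% = agonist with vehicle and 100% = vehicle without agonist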
* hit, by the source's call.

How did COC1=CC(=O)OC(CCc2ccc3c(c2)OCO3)C1 (centres undefined) do in these assays?
GalR3 antag: -5.2

Results for O=C1NS(=O)c2cc([N+](=O)[O-])cc([N+](=O)[O-])c21 (centres undefined) ?
GalR3 antag: -2.5; OX1R antag-1: -0.6; CHO parental Ca: -8.2; OX1R antag-2: 67.4*; GPR7 antag: -6.8

What do the screens show for `C=CCn1c(O)c(N=Nc2c(C)n(C)n(-c3ccccc3)c2=O)c(=O)[nH]c1=S`?
GalR3 antag: -3.4; OX1R antag-1: -8.0; CHO parental Ca: -6.3; OX1R antag-2: 58.4; GPR7 antag: 12.4

Results for COc1cccc(N2C(=O)/C(=C/c3ccc(C)o3)C(=O)NC2=S)c1 ?
GalR3 antag: -8.2; OX1R antag-1: 0.1; CHO parental Ca: 0.5; OX1R antag-2: -9.9; GPR7 antag: 5.0

What do the screens show for `CC(C)CCn1c(N)c(C(=O)OCC2CCCO2)c2nc3ccccc3nc21` (centres undefined)?
GalR3 antag: -1.4; OX1R antag-1: 5.6; CHO parental Ca: 4.1; OX1R antag-2: 52.9; GPR7 antag: 5.6

Results for COc1ccc(N2C(=O)/C(=C/c3ccc(N(C)C)o3)C(=O)NC2=S)cc1 ?
GalR3 antag: -6.7; OX1R antag-1: -0.5; CHO parental Ca: 9.9; OX1R antag-2: 38.2*; GPR7 antag: -10.2

Results for CCN(CC)c1ccc(/C=C2\C(=O)NC(=S)N(C)C2=O)o1 ?
GalR3 antag: 1.0; OX1R antag-1: -4.5; CHO parental Ca: 10.0; OX1R antag-2: 55.1*; GPR7 antag: 5.8

Results for CC12CC(O)C3C(CCC4=CC(=O)CCC43C)C1CCC2=O (centres undefined) ?
GalR3 antag: -4.1

Results for Cc1nc2cc(C(F)(F)F)ccc2n1C1CCN(Cc2nnnn2CCc2ccccc2)CC1 ?
GalR3 antag: -1.9; OX1R antag-1: -19.3; CHO parental Ca: -5.4; OX1R antag-2: 4.1; GPR7 antag: 20.2*

Results for O=c1[nH]c(=O)n(-c2ccccc2)c(O)c1/C=C/C=Nc1ccccc1 ?
GalR3 antag: -2.0; OX1R antag-1: 5.6; CHO parental Ca: 0.2; OX1R antag-2: 16.1; GPR7 antag: -9.7

What do the screens show for `COC(=O)C1=C(c2ccc(-c3ccccc3)c(F)c2)C[C@@H]2CC[C@H]1N2C(=O)NCCOc1ccc(OC)cc1`?
GalR3 antag: -2.8; OX1R antag-1: -4.9; CHO parental Ca: -3.3; OX1R antag-2: -1.6

What do the screens show for `Cc1nc2cc([N+](=O)[O-])ccc2c(=O)n1-c1ccc(Br)cc1`?
GalR3 antag: -2.8; OX1R antag-1: -7.0; CHO parental Ca: -12.1; OX1R antag-2: 13.1; GPR7 antag: -20.4

Results for CCOc1ccc(-n2c(O)c(N=Nc3c(C)n(C)n(-c4ccccc4)c3=O)c(=O)[nH]c2=O)cc1 ?
GalR3 antag: -3.6; OX1R antag-1: -1.9; CHO parental Ca: 5.5; OX1R antag-2: 38.8*; GPR7 antag: -5.0

Results for Cc1c(N=Nc2c(O)[nH]c(=S)[nH]c2=O)c(=O)n(-c2ccccc2)n1C ?
GalR3 antag: -12.7; OX1R antag-1: 1.8; CHO parental Ca: -9.2; OX1R antag-2: 76.6*; GPR7 antag: -2.8

Results for C[CH2][Hg][S]c1ccccc1C(=O)O ?
GalR3 antag: -6.6; OX1R antag-1: 88.9*; CHO parental Ca: 72.8*; OX1R antag-2: 2.9

What do the screens show for `O=C1NC(=O)N(c2ccc3c(c2)OCO3)C(=O)/C1=C/c1ccc(N2CCCCC2)o1`?
GalR3 antag: -2.4; OX1R antag-1: -4.7; CHO parental Ca: -1.6; OX1R antag-2: 61.1*; GPR7 antag: -5.6

How did Cc1nc2cc([N+](=O)[O-])ccc2c(=O)n1-c1ccccc1[N+](=O)[O-] do in these assays?
GalR3 antag: -7.7; OX1R antag-1: -18.9; CHO parental Ca: -8.9; OX1R antag-2: 53.1*; GPR7 antag: 1.5

What do the screens show for `CC(C)Cc1nnc(NC(=O)CCC(=O)N2CCC3(CC2)OCCO3)s1`?
GalR3 antag: 1.0; OX1R antag-1: -19.7; CHO parental Ca: -8.2; OX1R antag-2: 7.6; GPR7 antag: -5.7

What do the screens show for `CCOC(=O)C(NC(=O)CC)(Nc1ccc(C(O)(C(=O)OCC)C(F)(F)F)cc1C)C(F)(F)F` (centres undefined)?
GalR3 antag: -7.1; OX1R antag-1: -3.0; CHO parental Ca: -11.1; OX1R antag-2: 31.2; GPR7 antag: -10.5

What do the screens show for `COC(=O)C1=C(c2ccccc2OCc2ccccc2)C[C@@H]2CC[C@H]1N2C(=O)NCc1cccc(F)c1`?
GalR3 antag: -7.5; OX1R antag-1: 35.1; CHO parental Ca: -28.2; OX1R antag-2: 40.8*

From PubChem BioAssay
